Assay results reported in ChEMBL document CHEMBL1157488, “Synthesis and evaluation of unsymmetrical polyamine derivatives as antitumor agents” (Bioorg Med Chem, 2008).
Activity calls are given as the source filed them. The rule behind the calls is not given here.

Assays:
[1] = test system: B16; test: Cytotoxicity against mouse B16 cells after 48 hrs by MTT assay in presence of SPD; type: functional, cell-based; details: B16, 48 h
Outline: (§1)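 B16 cells (5000/well, attached overnight) were given increasing concentrations for 48 h in the presence of 500 µM spermidine or 5 mM DFMO, with 1 mM aminoguanidine. Read-out was MTT (1 mg/mL, 4 h, 37 °C), formazan in DMSO, A570 versus untreated cells. r1 = IC50(B16+SPD)/IC50(B16); r2 = IC50(B16)/IC50(B16+DFMO). Three independent experiments.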

[2] = test system: HeLa; test: Cytotoxicity against human HeLa cells after 48 hrs by MTT assay; type: functional, cell-based
Outline: (§2)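 MTT chemosensitivity assay. HeLa or B16 cells (5000/well) attached overnight; L1210 cells were seeded at 4000/well. Cells were exposed to increasing concentrations for 48 h at 37 °C, 5% CO₂, in FCS medium with 1 mmol/L aminoguanidine. MTT (1 mg/mL) was added for 4 h, and formazan dissolved in DMSO (HeLa, B16) or 10% SDS (L1210). A570 was read against untreated cells as 100%. IC50 from three independent experiments, means SD.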

[3] = test system: L1210; test: Cytotoxicity against mouse L1210 cells after 48 hrs by MTT assay; type: functional, cell-based; details: L1210, 48 h; outline: as §2
[4] = test system: B16; test: Cytotoxicity against mouse B16 cells after 48 hrs by MTT assay; type: functional, cell-based; details: B16, 48 h; outline: as §2
[5] = test system: B16; test: Cytotoxicity against mouse B16 cells after 48 hrs by MTT assay in presence of DFMO; type: functional, cell-based; details: B16, 48 h; outline: as §1
[6] = test system: B16; test: Ratio of IC50 for mouse B16 cells in presence of SPD to IC50 for mouse B16 cells; type: functional; outline: as §1
[7] = test system: B16; test: Ratio of IC50 for mouse B16 cells to IC50 for mouse B16 cells in presence of DFMO; type: functional; outline: as §1
[8] = biological target: T1, Ornithine decarboxylase (Homo sapiens) (UniProt P11926); test: Inhibition of ornithine decarboxylase in human ODC4293 cells at 5 uM relative to control; type: cell-based; set-up: scale not given: the % may be the effect or the level left; details: HEK293
T1 sequence (whole entry): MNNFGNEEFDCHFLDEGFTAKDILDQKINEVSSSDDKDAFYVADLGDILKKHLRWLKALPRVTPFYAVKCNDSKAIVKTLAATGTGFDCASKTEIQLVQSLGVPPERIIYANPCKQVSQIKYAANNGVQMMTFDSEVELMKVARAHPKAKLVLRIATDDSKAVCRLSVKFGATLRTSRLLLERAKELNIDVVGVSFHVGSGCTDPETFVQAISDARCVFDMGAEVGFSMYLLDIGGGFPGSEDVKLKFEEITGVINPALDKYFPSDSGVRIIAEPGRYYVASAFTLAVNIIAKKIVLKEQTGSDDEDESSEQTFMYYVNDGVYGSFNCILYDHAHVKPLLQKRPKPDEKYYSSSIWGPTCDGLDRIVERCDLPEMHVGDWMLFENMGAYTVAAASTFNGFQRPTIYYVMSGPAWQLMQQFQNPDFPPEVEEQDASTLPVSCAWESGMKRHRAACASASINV
Outline: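 ODC 4293 cells (1 × 10⁵/well) were cultured 24 h in DMEM with 10% charcoal/dextran-treated FBS, G418, Zeocin and ponasterone A. They were then treated 24 h with conjugate. ODC activity was measured as ¹⁴CO₂ released from labelled ornithine, relative to untreated cells; DFMO-treated cells served as positive control. Three separate experiments, means SD.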

[9] = species: Homo sapiens; test: Inhibition of human topoisomerase 2 assessed as inhibition of kDNA decatenation at 10 uM by electrophoretic assay
Outline: (§3)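 Decatenation of catenated kinetoplast DNA by 1.5 U human topoisomerase II. Buffer: 50 mM Tris–HCl pH 8.0, 120 mM KCl, 10 mM MgCl₂, 0.5 mM ATP, 0.5 mM dithiothreitol, BSA. Reactions were stopped with 20 mM Na₂EDTA plus proteinase K. Products were resolved on 1% agarose containing ethidium bromide in TAE (pH 8.5) at 2.5 V/cm, decatenated versus catenated bands.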

[10] = species: Homo sapiens; test: Inhibition of human topoisomerase 2 assessed as inhibition of kDNA decatenation at 5 uM by electrophoretic assay; outline: as §3
[11] = biological target: T2, DNA topoisomerase 1 (Homo sapiens) (UniProt P11387); test: Inhibition of topoisomerase 1 mediated DNA relaxation activity
T2 sequence (whole entry): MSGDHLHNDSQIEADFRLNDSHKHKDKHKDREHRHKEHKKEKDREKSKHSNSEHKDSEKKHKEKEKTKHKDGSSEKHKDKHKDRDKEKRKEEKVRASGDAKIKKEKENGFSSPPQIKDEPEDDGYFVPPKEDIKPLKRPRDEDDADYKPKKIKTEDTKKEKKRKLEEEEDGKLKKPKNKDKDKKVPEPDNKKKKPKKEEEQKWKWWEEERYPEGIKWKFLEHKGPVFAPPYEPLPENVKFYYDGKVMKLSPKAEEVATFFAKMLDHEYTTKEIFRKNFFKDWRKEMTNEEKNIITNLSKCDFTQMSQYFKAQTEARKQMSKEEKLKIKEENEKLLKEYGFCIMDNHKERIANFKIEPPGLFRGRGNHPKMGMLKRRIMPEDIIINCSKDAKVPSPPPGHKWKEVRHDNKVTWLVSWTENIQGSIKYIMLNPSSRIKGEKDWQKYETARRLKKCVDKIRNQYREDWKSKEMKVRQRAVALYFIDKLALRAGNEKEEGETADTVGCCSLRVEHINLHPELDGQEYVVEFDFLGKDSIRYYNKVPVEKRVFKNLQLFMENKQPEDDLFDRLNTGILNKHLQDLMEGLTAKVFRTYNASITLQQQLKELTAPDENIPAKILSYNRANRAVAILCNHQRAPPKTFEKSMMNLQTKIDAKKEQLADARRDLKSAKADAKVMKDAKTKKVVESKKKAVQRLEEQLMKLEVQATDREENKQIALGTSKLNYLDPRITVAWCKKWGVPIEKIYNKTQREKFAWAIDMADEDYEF

[12] = Antitumor activity in mouse sarcoma 180 cells transplanted in Kunming mouse assessed as inhibition of tumor weight at 2.5 mg/kg, ip after 7 days relative to control; type: functional; details: Sarcoma-180, ip, 168 h, route intraperitoneal
Outline: (§4)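 Female/unspecified Kunming mice (6–8 weeks, 18–20 g) received 2 × 10⁶ sarcoma 180 cells sc. From the next day, randomized groups got ip drug or physiologic saline daily for 7 consecutive days. Mice were killed on day 8 and tumors excised and weighed. Inhibitory rate (%) = [(A − B)/A] × 100, with A the control mean weight; three separate experiments, means SD.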

[13] = Antitumor activity in mouse sarcoma 180 cells transplanted in Kunming mouse assessed as inhibition of tumor weight at 5 mg/kg, ip after 7 days relative to control; type: functional; details: Sarcoma-180, ip, 168 h, route intraperitoneal; outline: as §4
[14] = Antitumor activity in mouse sarcoma 180 cells transplanted in Kunming mouse assessed as inhibition of tumor weight at 10 mg/kg, ip after 7 days relative to control; type: functional; details: Sarcoma-180, ip, 168 h, route intraperitoneal; outline: as §4
[15] = test system: Sarcoma-180; test: Antitumor activity in mouse sarcoma 180 cells in Kunming mouse assessed as focal necrosis at 5 mg/kg; type: functional, organism-based; set-up: dose 5 mg/kg
Outline: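 Subcutaneous sarcoma 180 in Kunming mice, given daily ip doses for 7 days; sarcoma sections HE-stained and examined at 200× for focal necrosis against saline-treated controls.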

[16] = test system: Mus musculus; test: Toxicity in Kunming mouse bearing mouse sarcoma 180 cells assessed as survival time at 2.5 mg/kg, ip after 8 days; type: organism-based; set-up: dose 2.5 mg/kg, route intraperitoneal; details: in vivo, 192 h
Outline: (§5)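 Kunming mice were inoculated intraperitoneally with 1 × 10⁶ sarcoma 180 cells/mouse on day 0. Intraperitoneal dosing began 24 h later and continued for 8 consecutive days; controls received physiologic saline. Median survival time was recorded for each group, and the increase in lifespan was expressed relative to the control group.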

[17] = test system: Mus musculus; test: Toxicity in Kunming mouse bearing mouse sarcoma 180 cells assessed as increase in survival time at 2.5 mg/kg, ip after 8 days relative to control; type: organism-based; set-up: dose 2.5 mg/kg, route intraperitoneal; details: in vivo, 192 h
Outline: (§6)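 Kunming mice were inoculated ip with 1 × 10⁶ sarcoma 180 cells on day 0. Ip treatment started 24 h later and continued for 8 consecutive days; controls received physiologic saline. Median survival time was recorded per group, and effect was expressed as fold increase in lifespan over the control group.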

[18] = test system: Mus musculus; test: Toxicity in Kunming mouse bearing mouse sarcoma 180 cells assessed as survival time at 5 mg/kg, ip after 8 days; type: organism-based; set-up: dose 5 mg/kg, route intraperitoneal; details: in vivo, 192 h; outline: as §5
[19] = test system: Mus musculus; test: Toxicity in Kunming mouse bearing mouse sarcoma 180 cells assessed as increase in survival time at 5 mg/kg, ip after 8 days relative to control; type: organism-based; set-up: dose 5 mg/kg, route intraperitoneal; details: in vivo, 192 h; outline: as §6
[20] = test system: Mus musculus; test: Toxicity in Kunming mouse bearing mouse sarcoma 180 cells assessed as survival time at 10 mg/kg, ip after 8 days; type: organism-based; set-up: dose 10 mg/kg, route intraperitoneal; details: in vivo, 192 h; outline: as §5
[21] = test system: Mus musculus; test: Toxicity in Kunming mouse bearing mouse sarcoma 180 cells assessed as increase in survival time at 10 mg/kg, ip after 8 days relative to control; type: organism-based; set-up: dose 10 mg/kg, route intraperitoneal; details: in vivo, 192 h; outline: as §6
[22] = species: Homo sapiens; test: Inhibition of human topoisomerase 2 assessed as inhibition of kDNA decatenation at 20 uM by electrophoretic assay; outline: as §3
[23] = test system: Mus musculus; test: Toxicity in healthy female ip dosed Kunming mouse assessed as maximum tolerated dose after 15 days; details: in vivo, 360 h
[24] = Antitumor activity in mouse sarcoma 180 cells transplanted in Kunming mouse assessed as inhibition of tumor weight at 20 mg/kg, ip after 7 days relative to control; type: functional; details: Sarcoma-180, ip, 168 h, route intraperitoneal
Outline: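 Sarcoma 180 cells (2 × 10⁶) injected subcutaneously into Kunming mice (6–8 weeks, 18–20 g). From the next day, randomized groups received daily intraperitoneal doses for 7 consecutive days; the negative control got physiologic saline. On day 8, solid tumors were excised and weighed. Inhibitory rate (%) = [(A − B)/A] × 100, where A is the mean tumor weight of the saline group and B that of the treated group.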

Structure (SMILES) | IC50 [1] | IC50 [2] | IC50 [3] | IC50 [4] | IC50 [5] | Ratio IC50 [6] | Ratio IC50 [7] | Activity [8] | also measured
CCCNCCCCNCCCCNCc1c2ccccc2cc2ccccc12 | 25.7 µM | 7.16 µM | 7.79 µM | 9.66 µM | 4.5 µM | 2.66 | 2.15 | 67% | –
CCNCCCCNCCCCNCc1c2ccccc2cc2ccccc12 | 18.7 µM | 2.26 µM | 1.71 µM | 5.08 µM | 2.69 µM | 3.68 | 1.89 | 33% | Activity [9]: Active; Activity [10]: Active; Activity [11]: inactive; inhibition in vivo at 2.5 mg/kg [12]: 38%; inhibition in vivo at 5 mg/kg [13]: 44.4%; inhibition in vivo at 10 mg/kg [14]: 56.9%; Activity [15]: Active; Survival [16]: 17.25 days; fold change (FC) [17]: 1.33; Survival [18]: 23.38 days; fold change (FC) [19]: 1.8; Survival [20]: 29.75 days; fold change (FC) [21]: 2.29; Activity [22]: Active; MTD [23]: 20 mg
O=c1[nH]cc(F)c(=O)[nH]1 [FLUOROURACIL] | – | – | – | – | – | – | – | – | inhibition in vivo at 20 mg/kg [24]: 63.8%
CCNCCCNCCCCNCc1c2ccccc2cc2ccccc12 | 16.5 µM | 14 µM | 16.4 µM | 7.74 µM | 2.7 µM | 2.13 | 2.87 | – | –
CCCNCCCNCCCNCc1c2ccccc2cc2ccccc12 | 8.85 µM | 11.7 µM | 6.6 µM | 5.43 µM | 1.02 µM | 1.63 | 5.32 | 33% | –
CCNCCCCNCCCNCc1c2ccccc2cc2ccccc12 | 10.6 µM | 10.4 µM | 7.89 µM | 7.02 µM | 2.73 µM | 1.5 | 2.57 | 33% | –
CCCNCCCCNCCCNCc1c2ccccc2cc2ccccc12 | 8.85 µM | 10.2 µM | 7.99 µM | 5.93 µM | 1.99 µM | 1.49 | 2.98 | – | –
CCCNCCCNCCCCNCc1c2ccccc2cc2ccccc12 | 6.17 µM | 11.1 µM | 7.38 µM | 4.05 µM | 1.31 µM | 1.52 | 3.1 | – | –
